Test results taken from PMC5743405 (International Journal of Oncology, 2017).
Where “and” joins values, the source holds several entries; their conditions need not be identical. Identical values can stand only once.

Assays:
MRGPRX1 = assay: PathHunter β-arrestin; assay type: cell-based; details: 6 μM
Outline: (§1)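 Vendor-run (DiscoveRx) PathHunter enzyme fragment complementation. β-Arrestin carries the EA fragment and the receptor carries ED; recruitment restores β-gal activity, read by chemiluminescence (RLU). Agonist % activity = vehicle-subtracted RLU relative to max control ligand (gpcrMAX) or to vehicle (orphanMAX). Antagonist % inhibition = 100% × (1 − vehicle-subtracted sample RLU / vehicle-subtracted EC80 agonist control RLU).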

PTGER3 = assay: PathHunter β-arrestin; assay type: cell-based; details: 6 μM
Outline: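 β-Arrestin recruitment to GPCR read by β-galactosidase fragment complementation and chemiluminescence. Agonist: % = 100 × (test − vehicle)/(max control ligand − vehicle), hit at >30% and RLU > baseline + 3 SD. Antagonist, against EC80 agonist: % inhibition = 100 × (1 − (test − vehicle)/(EC80 − vehicle)), hit at >35% and RLU < EC80 − 3 SD.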

NPFFR1 = assay: PathHunter β-arrestin; assay type: cell-based; details: 6 μM
Outline: as §1

TLR6 = assay: RT2 qPCR primer assay, JJ012 cells; assay type: cell-based, human
Outline: (§2)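 RNA was extracted, checked by spectrophotometry and reverse-transcribed. Custom RT2 SYBR-Green primer assays were run on three samples in technical triplicate. Ct was normalised to mean GAPDH/ACTB, ΔΔCt taken versus control, and fold change = 2^−ΔΔCt.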

NPSR1B = assay: PathHunter β-arrestin; assay type: cell-based; details: agonist mode, 6 μM
Outline: as §1

c-Myc = assay: RT2 qPCR primer assay, JJ012 cells; assay type: cell-based, human
Outline: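 RNA extracted from treated and control JJ012 cells, checked by spectrophotometry and reverse transcribed. SYBR Green qPCR with custom primer assays on three samples in technical triplicates. Ct normalized to the average of GAPDH and ACTB. Fold change vs control by 2^−ΔΔCt, shown as a heat map of average Ct.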

HTR1F = assay: PathHunter β-arrestin; assay type: cell-based; details: 6 μM
Outline: as §1

miR-302C = details: human chondrosarcoma; targets Nanog, c-Myc and Bmi1 also; ref [10]; cited from earlier work
MC4R = assay: PathHunter β-arrestin; assay type: cell-based; details: 6 μM
Outline: as §1

TLR2 = assay: RT2 qPCR primer assay, JJ012 cells; assay type: cell-based, human; details: 1 μg/ml PRP-1
Outline: as §2

AGTR1 = assay: PathHunter β-arrestin; assay type: cell-based; details: agonist mode, 6 μM
Outline: (§3)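 β-Arrestin recruitment assay: the enzyme acceptor is fused to β-arrestin and the ED fragment to the GPCR. Recruitment restores β-galactosidase, read by chemiluminescence. % activity = 100% × (test − vehicle)/(max control ligand − vehicle). % inhibition = 100% × (1 − (test − vehicle)/(EC80 control − vehicle)). An agonist hit needs >30% activity and RLU > baseline + 3×SD. An antagonist hit needs >35% inhibition and RLU < EC80 RLU − 3×SD.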

CXCR1 = assay: PathHunter β-arrestin; assay type: cell-based; details: antagonist mode, 6 μM
Outline: (§4)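 Engineered cells express the receptor fused to one β-galactosidase fragment (ED) and β-arrestin fused to the complementing fragment (EA). Receptor activation recruits β-arrestin, which restores enzyme activity, and this is read by chemiluminescence (RLU). Agonist % activity is 100% × (test − vehicle)/(maximal control ligand − vehicle). Antagonist mode is challenged with an EC80 control agonist, and % inhibition is 100% × (1 − (test − vehicle)/(EC80 − vehicle)). Hits require >30% activity or >35% inhibition, plus a 3×SD RLU margin.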

TLR8 = assay: western blot, JJ012 cells; assay type: cell-based, human; details: vs untreated control, overnight incubation
CRTH2 = assay: PathHunter β-arrestin; assay type: cell-based; details: antagonist mode, 6 μM
Outline: as §4

CXCR3 = assay: PathHunter β-arrestin; assay type: cell-based; details: 6 μM
Outline: as §4

FPRL1 = assay: PathHunter β-arrestin; assay type: cell-based; details: antagonist mode, 6 μM
Outline: as §4

DRD3 = assay: PathHunter β-arrestin; assay type: cell-based; details: 6 μM
Outline: as §4

CCR10 = assay: PathHunter β-arrestin; assay type: cell-based; details: antagonist mode, 6 μM
Outline: as §3

DRD5 = assay: PathHunter β-arrestin; assay type: cell-based; details: 6 μM
Outline: as §4

TLR5 = assay: western blot, JJ012 cells; assay type: cell-based, human; details: vs untreated control, overnight incubation

Question: Which results are given for Proline rich polypeptide 1 [PRP-1]?
Answer: % Activity (MRGPRX1; agonist mode): 1%; % Inhibition (MRGPRX1; antagonist mode): −2%; % Activity (PTGER3; agonist mode): 1%; % Inhibition (PTGER3; antagonist mode): −2%; % Activity (NPFFR1; agonist mode): 3%; % Inhibition (NPFFR1; antagonist mode): −3%; gene expression (TLR6; 1 μg/ml PRP-1, heat map, vs nontreated control, technical triplicates): high expression; fold change (∆Ct) (TLR6; qRT-PCR): did not report significant fold change; % Activity (NPSR1B): 2%; gene expression (c-Myc; 10 μg/ml PRP-1, heat map, technical triplicates): went down drastically; c-Myc gene expression, dose response (c-Myc; qRT-PCR, 1 and 10 μg/ml): downregulation of its gene expression in dose-response manner; % Activity (HTR1F; agonist mode): 2%; % Inhibition (HTR1F; antagonist mode): 2%; miR-302c expression (miR-302C): epigenetically downregulates; % Activity (MC4R; agonist mode): −1%; % Inhibition (MC4R; antagonist mode): −6%; fold upregulation (∆∆Ct) (TLR2; P<0.0001, 2^−∆∆Ct, normalized to GAPDH, ACTB): 5.26 fold and > 5 fold; gene expression (TLR2; heat map, vs nontreated control, technical triplicates): high expression; % Activity (AGTR1): 2%; % Inhibition (CXCR1): −1%; protein expression (TLR8): no indication of PRP-1 effect; % Inhibition (CRTH2): −8%; % Activity (CXCR3; agonist mode): 1%; % Inhibition (CXCR3; antagonist mode): −1%; % Inhibition (FPRL1): −2%; % Activity (DRD3; agonist mode): 2%; % Inhibition (DRD3; antagonist mode): −15%; % Inhibition (CCR10): −3%; % Activity (DRD5; agonist mode): 1%; % Inhibition (DRD5; antagonist mode): −8%; protein expression (TLR5): PRP-1 did not have any effect
